pIC50: −log10 of the molar value. Calls of active or inactive are those of the source. The calls are words filed in the database; no cut-off is given here.
What was measured:
[1] = Cytotoxicity against mouse RAW264.7 cells assessed as cell viability at 250 uM after 72 hrs by MTT assay relative to control; format: cell-based; conditions: read-out: Activity
In short: (§1)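 Cells kept in DMEM with 10% heat-inactivated FBS, 1% penicillin-streptomycin and 0.1% fungizone at 37 °C, 5% CO₂. U-87 MG seeded at 2 x 10^3 cells/well, RAW 264.7 at 5 x 10^2, adhered 24 h, then exposed 72 h. MTT: 1 mg/mL for 3 h, formazan in DMSO, A595. NRU: 25 μg/mL dye, 3 h, ethanol:acetic acid:water desorb. Untreated wells = 100%; three to five independent experiments in triplicate.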

[2] = Cytotoxicity against mouse RAW264.7 cells assessed as cell viability at 500 uM after 72 hrs by MTT assay relative to control; format: cell-based; conditions: read-out: Activity; in short: as §1
[3] = Cytotoxicity against human HaCaT cells assessed as cell viability at 250 uM after 72 hrs by MTT assay relative to control; format: cell-based; conditions: read-out: Activity
In short: (§2)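 Cells grown in DMEM with 10% FBS at 37 °C, 5% CO₂; seeded 2 x 10³ cells/well, adhered 24 h, then exposed 72 h. MTT: 1 mg/mL for 3 h, formazan in DMSO, absorbance 595 nm. NRU: neutral red 25 µg/mL in serum-free medium for 3 h, desorbed in ethanol:acetic acid:water. Viability as % of untreated control; mean ± SEM of three to five independent experiments in triplicate.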

U-87 MG = test: Antitumor activity against human U87MG cells xenografted in BALB/c nude mouse assessed as tumor growth inhibition 50 mg/kg/day, ip administered for 14 days co-treated with temozolamide; format: functional, organism-based; conditions: U-87MG ATCC
In short: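 5 x 10⁵ U-87 MG cells implanted subcutaneously in right flank of male BALB/c nude mice; at about 50 mm³, randomized to saline or ip 50 mg/kg/day, with temozolomide 50 mg/kg/day in the combination arm, for 14 days. Relative tumor volume = volume on day / day 0; TGI on day 14 = [1 − RTV treated/RTV control] x 100. Two-way ANOVA with Bonferroni.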

[4] = Cytotoxicity against mouse RAW264.7 cells assessed as cell viability at 500 uM after 72 hrs by neutral red uptake-based assay relative to control; conditions: read-out: Activity; in short: as §1
Cytochrome P450 2E1 = Cytochrome P450 2E1 (Homo sapiens, UniProt P05181); test: Inhibition of CYP2E1 in human liver microsomes by HPLC-MS/MS analysis; format: ADME
Chain of Cytochrome P450 2E1 (P05181 whole entry): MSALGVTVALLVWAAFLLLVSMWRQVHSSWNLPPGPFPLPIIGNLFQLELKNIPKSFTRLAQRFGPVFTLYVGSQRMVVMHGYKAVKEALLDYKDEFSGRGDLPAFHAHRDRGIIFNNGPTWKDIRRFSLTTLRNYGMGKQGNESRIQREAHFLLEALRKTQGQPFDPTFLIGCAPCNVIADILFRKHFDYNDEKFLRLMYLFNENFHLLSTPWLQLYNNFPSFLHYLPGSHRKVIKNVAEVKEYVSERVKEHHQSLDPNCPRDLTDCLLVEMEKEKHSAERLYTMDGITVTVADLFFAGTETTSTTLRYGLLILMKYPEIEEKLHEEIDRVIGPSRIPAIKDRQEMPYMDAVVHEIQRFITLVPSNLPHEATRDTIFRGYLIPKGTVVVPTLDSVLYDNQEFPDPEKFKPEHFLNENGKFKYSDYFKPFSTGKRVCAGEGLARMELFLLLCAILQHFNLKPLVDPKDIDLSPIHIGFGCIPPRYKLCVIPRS

[5] = Cytotoxicity against mouse RAW264.7 cells assessed as cell viability at 1000 uM after 72 hrs by MTT assay relative to control; format: cell-based; conditions: read-out: Activity; in short: as §1
[6] = Cytotoxicity against human HaCaT cells assessed as cell viability at 500 uM after 72 hrs by MTT assay relative to control; format: cell-based; conditions: read-out: Activity; in short: as §2
[7] = Cytotoxicity against human HepG2 cells assessed as cell viability at 250 uM after 72 hrs by MTT assay relative to control; format: cell-based; conditions: read-out: Activity; in short: as §2
[8] = Cytotoxicity against human U87MG cells assessed as cell viability at 50 uM after 72 hrs by MTT assay relative to control; format: cell-based, U-87MG ATCC; conditions: read-out: Activity; in short: as §1
[9] = Cytotoxicity against human HaCaT cells assessed as cell viability at 50 uM after 72 hrs by MTT assay relative to control; format: cell-based; conditions: read-out: Activity; in short: as §2
Cytochrome P450 3A4 = Cytochrome P450 3A4 (Homo sapiens, UniProt P08684); test: Inhibition of CYP3A4 in human liver microsomes by HPLC-MS/MS analysis; format: ADME
Chain of Cytochrome P450 3A4 (P08684 whole entry): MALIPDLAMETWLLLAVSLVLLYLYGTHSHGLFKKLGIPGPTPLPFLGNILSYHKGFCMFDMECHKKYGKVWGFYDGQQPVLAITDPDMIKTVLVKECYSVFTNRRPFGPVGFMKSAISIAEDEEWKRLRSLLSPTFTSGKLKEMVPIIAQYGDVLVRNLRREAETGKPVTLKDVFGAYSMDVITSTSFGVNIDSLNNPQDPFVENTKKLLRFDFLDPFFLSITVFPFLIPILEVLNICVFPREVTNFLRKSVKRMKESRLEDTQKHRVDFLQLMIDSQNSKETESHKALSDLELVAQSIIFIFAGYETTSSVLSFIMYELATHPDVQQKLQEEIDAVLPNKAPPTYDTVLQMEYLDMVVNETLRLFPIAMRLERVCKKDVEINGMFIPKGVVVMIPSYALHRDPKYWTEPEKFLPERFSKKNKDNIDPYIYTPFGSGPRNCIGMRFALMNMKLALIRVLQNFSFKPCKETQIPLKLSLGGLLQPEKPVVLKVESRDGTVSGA

[10] = MRT in CF1 mouse at 50 mg/kg, ip by non-compartmental analysis; format: ADME, organism-based; conditions: in vivo
[11] = Cytotoxicity against human HepG2 cells assessed as cell viability at 50 uM after 72 hrs by MTT assay relative to control; format: cell-based; conditions: read-out: Activity; in short: as §2
HepG2 = test: Genotoxicity in human HepG2 cells assessed as induction of DNA-strand breaks at 1000 uM after 24 hrs by alkaline comet assay; format: toxicity, cell-based; conditions: hepg2, 24 h
In short: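 HepG2 seeded at 5 x 10^4 cells/well for 24 h, then exposed 24 h at 250, 500 and 1,000 μM. Alkaline comet assay: lysis 24 h, unwinding in 300 mM NaOH/1 mM EDTA (pH > 13) at 4 °C for 20 min, electrophoresis 20 min at 25 V, silver staining. MMS 100 µM as positive control. 100 cells scored 0–4 for a damage index of 0–400. Mean ± SEM of three experiments.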

[12] = Cytotoxicity against mouse RAW264.7 cells assessed as cell viability at 25 uM after 72 hrs by neutral red uptake-based assay relative to control; conditions: read-out: Activity; in short: as §1
[13] = Cytotoxicity against human U87MG cells assessed as cell viability at 50 uM after 72 hrs by neutral red uptake-based assay relative to control; set-up: species or system U-87MG ATCC; conditions: read-out: Activity; in short: as §1
[14] = Cytotoxicity against human HepG2 cells assessed as cell viability at 1000 uM after 72 hrs by MTT assay relative to control; format: cell-based; conditions: read-out: Activity; in short: as §2
[15] = Cytotoxicity against human U87MG cells assessed as cell viability at 250 uM after 72 hrs by MTT assay relative to control; format: cell-based, U-87MG ATCC; conditions: read-out: Activity; in short: as §1
[16] = Cytotoxicity against African green monkey Vero cells assessed as cell viability at 100 uM after 72 hrs by neutral red uptake-based assay relative to control; conditions: chlorocebus sabaeus, read-out: Activity; in short: as §2
[17] = Cytotoxicity against African green monkey Vero cells assessed as cell viability at 50 uM after 72 hrs by MTT assay relative to control; format: cell-based; conditions: chlorocebus sabaeus, read-out: Activity; in short: as §2
[18] = AUC (0 to infinity) in CF1 mouse at 50 mg/kg, ip by non-compartmental analysis; format: ADME, organism-based; set-up: dose 50 mg/kg, time infinity, route intraperitoneal; conditions: in vivo
In short: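 Male CF1 mice received a single ip injection of 50 mg/kg in 0.9% saline; 3 animals per time point, killed 0.03, 0.08, 0.25, 0.5, 1 and 2 h after dosing; blood collected in heparin tubes.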

[19] = Cytotoxicity against human U87MG cells assessed as cell viability at 1000 uM after 72 hrs by MTT assay relative to control; format: cell-based, U-87MG ATCC; conditions: read-out: Activity; in short: as §2
[20] = Cytotoxicity against mouse RAW264.7 cells assessed as cell viability at 100 uM after 72 hrs by MTT assay relative to control; format: cell-based; conditions: read-out: Activity; in short: as §1
Cytochrome P450 1A2 = target: T1, Cytochrome P450 1A2 (Homo sapiens, UniProt P05177); test: Inhibition of CYP1A2 in human liver microsomes by HPLC-MS/MS analysis; format: ADME
T1 sequence (P05177 whole entry): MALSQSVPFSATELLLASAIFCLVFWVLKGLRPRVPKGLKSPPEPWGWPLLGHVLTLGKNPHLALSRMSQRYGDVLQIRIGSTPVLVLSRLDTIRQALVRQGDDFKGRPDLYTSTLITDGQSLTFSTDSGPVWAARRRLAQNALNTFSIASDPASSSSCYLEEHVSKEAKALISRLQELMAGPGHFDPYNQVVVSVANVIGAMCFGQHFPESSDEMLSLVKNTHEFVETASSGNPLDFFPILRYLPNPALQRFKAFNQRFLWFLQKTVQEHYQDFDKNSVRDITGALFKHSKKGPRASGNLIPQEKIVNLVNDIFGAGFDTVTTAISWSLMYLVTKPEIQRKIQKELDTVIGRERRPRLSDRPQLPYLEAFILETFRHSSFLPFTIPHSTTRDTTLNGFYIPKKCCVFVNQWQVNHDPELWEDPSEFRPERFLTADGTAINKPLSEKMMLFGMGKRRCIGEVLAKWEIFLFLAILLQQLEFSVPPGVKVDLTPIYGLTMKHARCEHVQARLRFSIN

SMILES: O=c1[nH]c(CNC(CO)CO)c(I)c(=O)[nH]1
- viability at 72 h, 250 µM [1]: 95%
- viability at 72 h, 500 µM [2]: 91%
- viability at 72 h, 250 µM [3]: 96%
- TGI (U-87 MG): Active
- viability at 72 h, 500 µM [4]: 82%
- pIC50 (Cytochrome P450 2E1): < 4.00
- viability at 72 h, 1000 µM [5]: 72%
- viability at 72 h, 500 µM [6]: 93%
- viability at 72 h, 250 µM [7]: 100%
- viability at 72 h, 50 µM [8]: 97%
- viability at 72 h, 50 µM [9]: 95%
- pIC50 (Cytochrome P450 3A4): < 4.00
- MRT [10]: 24 min
- viability at 72 h, 50 µM [11]: 100%
- Activity (HepG2): Non-Toxic
- viability at 72 h, 25 µM [12]: 105%
- viability at 72 h, 50 µM [13]: 101%
- viability at 72 h, 1000 µM [14]: 82%
- viability at 72 h, 250 µM [15]: 97%
- viability at 72 h, 100 µM [16]: 108%
- viability at 72 h, 50 µM [17]: 97%
- AUC [18]: 17400 ng·h/mL
- viability at 72 h, 1000 µM [19]: 83%
- viability at 72 h, 100 µM [20]: 99%
- pIC50 (Cytochrome P450 1A2): < 4.00

— ChEMBL document CHEMBL4422632, “Design of Novel Inhibitors of Human Thymidine Phosphorylase: Synthesis, Enzyme Inhibition, in Vitro Toxicity, and Impact on Human Glioblastoma Cancer” (J Med Chem, 2019)
